A selection: hits, their analogues and other compounds. The true share with any hit is near 2%.
EBV LMP1 NFkB: inhibitors of Epstein-Barr LMP1-induced NF-kappaB reporter | 350,000 compounds, 0.69% hits | inhibition, % at 12.5 µM | LMP1-induced NF-kappaB luciferase reporter cells, luminescence; in the data active = inhibition above about 41%
HIF act: HIF pathway transcriptional activation | U2OS HRE-luciferase reporter, luminescence; normalized: DMSO 0%, desferrioxamine 100% | activation, % at 7.5 µM (by protocol) | 300,000 compounds, 0.32% hits;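 active = mean activation of at least 10% of the iron chelator positive control signal, with at least half of replicates also reaching 10%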
NR2E3 ag-1: activates human NR2E3 receptor. Q9Y5X4. CHO-S Gal4-NCOR/VP16-NR2E3 two-hybrid, luciferase. inhibition of corepressor binding, % at 3.98 µM. 360,000 compounds, 0.35% hits. AID 602229;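 active = inhibition above the mean of all tested compounds plus 3 SD, cut at about 70% in these data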;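 also: higher means lower luciferase signal from less NR2E3 corepressor binding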
Target sequence (Q9Y5X4 whole entry, looked up, the tested form may be a part): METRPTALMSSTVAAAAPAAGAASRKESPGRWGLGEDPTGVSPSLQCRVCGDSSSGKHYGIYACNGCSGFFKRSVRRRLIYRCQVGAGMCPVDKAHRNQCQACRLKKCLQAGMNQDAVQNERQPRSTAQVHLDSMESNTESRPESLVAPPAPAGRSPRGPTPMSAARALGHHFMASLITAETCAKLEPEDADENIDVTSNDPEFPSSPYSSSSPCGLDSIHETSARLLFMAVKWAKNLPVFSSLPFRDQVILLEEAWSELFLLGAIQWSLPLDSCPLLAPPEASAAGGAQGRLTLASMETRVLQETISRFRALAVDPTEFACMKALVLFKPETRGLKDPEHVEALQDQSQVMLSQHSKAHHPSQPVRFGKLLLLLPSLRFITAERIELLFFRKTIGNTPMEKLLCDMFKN
TROY NFkB inh: inhibitors of TROY-dependent NF-kB signaling | 360,000 compounds, 0.98% hits | Q293 LMP1-TROYcd NF-kB luciferase reporter, 4 h | inhibition, % at 10 µM;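 active = compounds whose plate-normalised and pattern-corrected inhibition of the luciferase reporter signal at the single screening dose is 50% or more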
NR2E3 ag-2: NR2E3 (human) agonism; Q9Y5X4; GST-NR2E3/biotin-RetCOR TR-FRET, 1536-well; inhibition of corepressor binding, % at 4.78 µM; 320,000 compounds, 0.12% hits; AID 2300;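 active = percent inhibition above the cutoff of mean plus 3 SD of all tested compounds, set per screening campaign, cut at about 20% in these data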
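Test system: GST-NR2E3 and biotin-RetCOR proteins | Quantity: 1.35 nM GST-tagged NR2E3 final | Medium: Tris pH 7.5 | Also added: 7 nM biotin-RetCOR | Dosing: Compound at 4.8 µM, single dose | Timing: 5 h at 4 °C | Detection: Time-resolved FRET | Read-out basis: Percent inhibition | Benchmarks: Biotin wells as high control, 0.6% DMSO wells as low control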
A number is an active result; . = inactive; / = no result given.

SMILES	EBV LMP1 NFkB	HIF act	NR2E3 ag-1	TROY NFkB inh	NR2E3 ag-2
COc1cccc(/C=N/NC(=O)c2cc3cc([N+](=O)[O-])ccc3s2)c1O	64	/	.	.	.
CCC(C)[C@H](NC(=O)NCc1ccc(S(N)(=O)=O)cc1)C(=O)OC (some centres not stated)	.	.	.	.	.
Cc1cccc(C)c1NC(=O)Cn1c(=O)c2cccn2c2ccccc21	.	.	.	.	.
CCc1ccc(-c2csc(NC(=O)C3=NN(c4ccccc4)C(=O)CC3)n2)cc1	.	.	.	51	.
COc1ccc(-n2c(=O)c(CCC(=O)N3CCC(C)CC3)nc3ccccc32)cc1	.	/	.	.	.
CN(C)c1ccc(/C=C/c2nc3ccccc3c(=O)[nH]2)cc1	48	.	.	70	.
O[C@H]1CN(CC2CCCCC2)[C@@H](c2ccc(Cl)cc2)C[C@@H]1n1cc(C2CC2)nn1	.	/	.	52	/
CCCNC(=O)c1cc(C2CCCN(C(=O)c3ccccc3)C2)on1 (configuration not stated)	/	/	.	.	/
Cc1ccc(C(=O)NCCn2cc(SCC(=O)Nc3cc(C)on3)c3ccccc32)cc1	.	.	.	73	.
O=C(Nc1ccc(F)cc1)c1nn(-c2ccccc2)c(=O)cc1Cl	.	.	.	.	/
CCN1C(=O)[C@H]2[C@@H](c3ccc(SC4CCCCC4)c(OC)c3)N3CCCC[C@@]3(C(=O)OC)[C@H]2C1=O	.	.	.	.	.
O=Cc1ccc(-c2cccs2)s1	75.9	/	.	.	/
CCS(=O)(=O)CCSc1nc2ccccc2s1	.	.	.	.	.
Nc1nc2ncccc2cc1C(=O)NCCc1cccs1	/	/	.	.	/
CS(=O)(=O)c1sc(C#N)c2c1C(=O)CC(c1ccccc1)C2 (configuration not stated)	.	.	.	80	.
S=C(Nc1ccc(Oc2ccccc2)cc1)NC1CCCC1	.	.	.	.	.
C(=NNc1ccc2ccccc2n1)c1ccccn1	/	/	.	83	/
O=C(Cn1ccc(C(F)(F)F)n1)Nc1cccc(S(=O)(=O)N2CCCCC2)c1	53	.	.	.	.
Cc1cc(N2CCN(C)CC2)nc2ccc(NC(=O)CCC(=O)NCCc3ccc(Cl)cc3)cc12	.	.	.	.	/
CCOc1ccccc1N(CC(=O)Nc1ccccc1)S(=O)(=O)c1ccccc1	.	.	.	.	.
CCOc1ccc(C(=O)NC(=S)Nc2ccccn2)cc1[N+](=O)[O-]	.	.	.	.	.
CCCCN1C(C)=CC(=C2C(=O)c3ccccc3C2=O)C=C1C	.	.	.	60	.
CCN1C(=O)[C@@H]2[C@@H](c3ccc(-c4ccc(Cl)c(Cl)c4)cc3)N3CCC[C@@]3(C(=O)OC)[C@@H]2C1=O	75	/	.	.	/
CC1(C(=O)NS(=O)(=O)C2CC2)CCCN(C(=O)/C=C/c2ccccc2)C1 (configuration not stated)	/	/	.	.	/
Cc1noc(C)c1NC(=O)Nc1ccc2c(c1)C(=O)N([C@H](C)CO)C[C@H](C)[C@@H](CN(C)S(=O)(=O)c1ccc(Cl)cc1)OCCCC[C@@H](C)O2	.	/	.	.	/
SMILES	EBV LMP1 NFkB	HIF act	NR2E3 ag-1	TROY NFkB inh	NR2E3 ag-2
CCCCC(=O)Nc1cc2nn(-c3ccc(OC)cc3)nc2cc1C	.	.	.	.	.
Cc1ccccc1C(=O)NCC(=O)OC(C)C(=O)NCc1ccco1 (configuration not stated)	.	.	.	.	.
O=C(NCc1ccccc1)c1ccc(NC(=O)C2CCC2)cc1	.	/	.	.	/
CCN(CC)CCNC(=O)c1ccc(NC(=O)C2CCN(c3ncnc4sc(C)c(C)c34)CC2)cc1	.	.	.	.	.
COc1cc(NC(=O)c2cccs2)c(C(=O)OCC(=O)c2cc(C)n(-c3ccccc3)c2C)cc1OC	59	.	.	.	.
COc1ccc(/C=C2\SC(=S)N(CCC(=O)Nc3ccccc3C(=O)O)C2=O)cc1	.	.	.	.	.
CC(=O)N1CCN(c2ccc(NC(=O)c3ccc4c(c3)OCCO4)cc2Cl)CC1	.	.	.	.	.
O=c1[nH]c(NC2CCN(S(=O)(=O)c3ccccc3C(F)(F)F)CC2)nc2c1CCCC2	53	.	.	.	/
O=C(Nc1ccn(CCOC(=O)c2ccccc2)c(=O)n1)c1ccccc1	/	/	.	54	/
CNc1ccc2ncc(-c3cccc(C(=O)N(C)C)c3)n2n1	/	/	.	53	/
O=C(CCNS(=O)(=O)c1ccc(Br)cc1)NCCc1ccccc1	.	.	.	.	.
CC(OC(=O)c1nn(C)c(=O)c2ccccc12)C(=O)Nc1ccc(S(N)(=O)=O)cc1 (configuration not stated)	.	.	.	.	.
O=C(Cn1ncc(Cl)c(Cl)c1=O)N1CCN(S(=O)(=O)c2ccc3ccccc3c2)CC1	.	.	.	67	.
CCC(/C=C1\Sc2ccc(OC)cc2N1CC)=C\c1sc2ccc(OC)cc2[n+]1CCCS(=O)(=O)[O-]	.	.	.	.	.
CCC(=O)Nc1cc2nn(-c3ccc(OC)cc3)nc2cc1C	.	.	.	56.7	.
CCn1c(O)c(N=Nc2ccc3ccccc3n2)c2ccccc21	.	.	.	.	.
Cc1c(C(=O)NC2CCOC2)oc2c(F)cccc12 (configuration not stated)	.	.	.	.	.
Cc1ccc(-c2cc(-c3ccccc3)c(C#N)c(N)n2)o1	.	.	.	.	.
CC1CC(C)CN(S(=O)(=O)c2ccc(NC(=O)CCNC(=O)c3ccc([N+](=O)[O-])cc3)cc2)C1 (configuration not stated)	.	/	.	.	.
CCCCCC(=O)Nc1ccc(-c2csc(C)n2)cc1	.	.	.	.	.
Cc1cc(C(=O)COC(=O)c2ccc(O)cc2O)c(C)n1-c1ccccc1	.	/	.	83	.
N#CC(c1ccccc1)c1ccc2c(C(F)(F)F)cc(C(F)(F)F)nc2n1 (configuration not stated)	.	.	.	59	.
CCOc1ccc(NC(=O)CSc2nnc(Cn3cnc4ccccc43)n2C)cc1	.	19.8	.	.	.
CN(C)S(=O)(=O)c1ccc(NC(=O)CN2C(=O)NC(Cc3ccccc3)C2=O)cc1 (configuration not stated)	.	/	.	.	.
Cc1cc(Br)ccc1NC(=O)CNC(=O)Cn1ncc(Cl)c(Cl)c1=O	83	.	.	.	.
SMILES	EBV LMP1 NFkB	HIF act	NR2E3 ag-1	TROY NFkB inh	NR2E3 ag-2
COc1ccc(C(=O)Nc2ccc(N3CCN(C(=O)c4ccccc4C)CC3)cc2)cc1	51.5	.	.	.	.
CCc1c(C)nc(N2CCN(c3ccc(Cl)cc3)CC2)[nH]c1=O	.	.	.	.	.
Cc1ccc(-c2cc(-c3ccccc3)no2)c(O)c1	.	.	.	53	.
Cc1cc(NCCCn2ccnc2)n2ncc(-c3ccc(Cl)cc3)c2n1	.	.	.	70	.
Cc1ccc(/C=C2\SC(=S)N(CCC(=O)NNC(=O)c3ccccc3O)C2=O)cc1	.	.	.	.	.
Cc1nccc(-c2sc(-c3cccs3)nc2C)n1	.	.	.	59.5	.

Bioassay records from PubChem.
